SENP8 block-1: blocks human SENP8 cleavage of Nedd8 substrate. Q96LD8. recombinant SENP8, Nedd8 substrate fluorescence. inhibition, % at 20 µM. 0.64% of 360,000 active. AID 602440; in the data active = inhibition mostly above about 40%, no sharp cut-off; inactive = mostly below about 27%
Apaf-1 inh: human Apaf-1 inhibition; O14727; reconstituted apoptosome caspase-3 activity, DEVD-Rh110 fluorescence; inhibition, % at 20 µM; 0.71% of 330,000 active; AID 489030; active = inhibition of at least 40% at 20 µM
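Medium: Hepes buffer, pH 7.5 / System: biochemical Apaf-1 apoptosome reconstitution / Measured by: Rh110 fluorescence, excitation 480 nm, emission 540 nm / Times: compound with Apaf-1, dATP, procaspase-3 30 min, then 50 min reaction, room temperature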
UBC13 polyUb: human UBC13 polyubiquitination inhibition. P61088. UBC13 polyubiquitin chain formation, TR-FRET. inhibition, % at 20 µM. 0.47% of 330,000 active. AID 485273; in the data active = inhibition above about 45%, passing the limit was not always enough; inconclusive = no clear call, values can overlap the other calls
SENP7 inh: inhibitors of human SENP7 protease; inhibition, % at 5 µM; 1.5% of 330,000 active; recombinant SENP7, Z-RLRGG-aminoluciferin luminescence, 40 min; Q9BQF6;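 active = inhibition above about 50% at the single test dose, limit read from the data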
SENP8 block-2: SENP8 protease inhibition; purified SENP8, Z-RLRGG-aminoluciferin cleavage, luminescence; 1.2% of 330,000 active; Q96LD8; inhibition, % at 10 µM; AID 2540; in the data active = inhibition above about 50%
SENP6 inh: inhibitors of human SENP6 protease; 1.8% of 330,000 active; Q9GZR1; inhibition, % at 10 µM; Recombinant SENP6 catalytic domain, aminoluciferin luminescence; AID 2599;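 active = inhibition above about 50% at the single tested dose, limit read from the data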
SENP8 confirm: human SENP8 inhibition, confirmed; shares compounds with SENP7 inh; Recombinant SENP8, Z-RLRGG-aminoluciferin luminescence, 60 min; inhibition, % at 12.5 µM; 40% of 6,200 active;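 active = mean inhibition across replicates above about 50%, limit read from the data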
SENP6 confirm: confirmation of human SENP6 protease inhibitors. recombinant SENP6, Z-RLRGG-aminoluciferin luminescence. AID 488915. shares compounds with SENP7 inh. inhibition, % at 12.5 µM. 58% of 6,200 active
SENP7 confirm: confirmation of human SENP7 protease inhibitors; 69% of 6,200 active; recombinant SENP7, Z-RLRGG-aminoluciferin luminescence, 40 min; shares compounds with SENP7 inh; inhibition, % at 12.5 µM
Casp3 select: caspase-3 inhibition (SENP selectivity assay); purified caspase-3, Z-DEVD-aminoluciferin luminescence, 60 min; shares compounds with SENP7 inh; inhibition, % at 12.5 µM; 60% of 6,200 active;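 active = mean inhibition above about 50%, limit read from the data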
SENP luc ctr: counter-screen for SENP inhibitors: luminescence interference | AID 488919 | inhibition, % at 12.5 µM | Pre-incubated SENP8/Z-RLRGG-aminoluciferin, luciferase luminescence interference | shares compounds with SENP7 inh | 39% of 6,200 active;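 active = mean inhibition above about 50% when retested at one dose, limit read from the data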
Of the large screens only hits and unclear results are named; the others gave an inactive call (follow-up assays come after a bar, where shown). A selection: hits, their analogues and other compounds. The true share with any hit is near 3%.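 The calls were made as follows, unless noted: active = mean inhibition above about 50% in the one-dose retest (limit read from the data); inactive = the rest.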

C/C(=N\Nc1ccccc1C(=O)O)c1ccncc1	SENP7 inh 52, SENP8 block-2 52, SENP6 inh 72 | SENP8 confirm 65 | SENP6 confirm 60 | SENP7 confirm 88 | Casp3 select 82 | SENP luc ctr 68
Cn1c2c(c(=O)n1-c1ccccc1)CSCC2	none
O=C(/C=C/c1ccco1)Nc1cc(Cl)ccc1C(=O)O	SENP8 block-2 56, SENP6 inh 73 | SENP8 confirm 72 | SENP6 confirm 71 | SENP7 confirm 88 | Casp3 select 70 | SENP luc ctr 75
Cc1ccc(N(CC(=O)NCc2ccco2)C(=O)CCC(=O)Nc2nccs2)cc1	none
N/C(=N\OC(=O)c1ccc(Cl)cc1[N+](=O)[O-])c1ccccn1	SENP7 inh 50.6, SENP8 block-2 53.4, SENP6 inh 59.3 | SENP8 confirm inactive | SENP6 confirm inactive | SENP7 confirm 77.4 | Casp3 select 76.8 | SENP luc ctr inactive
COc1cccc(-c2noc(-c3ccc4c(c3)OCO4)n2)c1	SENP7 inh 101, SENP8 block-2 89, SENP6 inh 92 | SENP8 confirm 90 | SENP6 confirm 88 | SENP7 confirm 95 | Casp3 select 92 | SENP luc ctr inactive
CCOc1ccc(N/C(N)=N/c2nc(CSc3nnc(C)s3)cc(=O)[nH]2)cc1	SENP6 inh 54.7 | SENP8 confirm inactive | SENP6 confirm inactive | SENP7 confirm inactive | Casp3 select inactive | SENP luc ctr inactive
O=C(CSC1=N/C(=C/c2ccc(Cl)c(Cl)c2)C(=O)N1c1ccccc1F)NC1CC1	none
CCN(CC)c1ccc(/C=N/NC(=O)c2ccoc2C)c(O)c1	SENP7 inh 100.5, SENP8 block-2 94.1, SENP6 inh 98.0 | SENP8 confirm 96.2 | SENP6 confirm 97.7 | SENP7 confirm 103.4 | Casp3 select inactive | SENP luc ctr inactive
O=C(CSc1nc2ccccc2c(=O)n1Cc1ccccc1)NCc1ccco1	none
CC1CC(C)CN(S(=O)(=O)N2CCCC(C(=O)NC3CCCCC3C)C2)C1 (centres undefined)	none
CC(=O)Nc1cc2nn(-c3ccccc3)nc2cc1C	SENP7 inh 77, SENP8 block-2 72, SENP6 inh 78 | SENP8 confirm inactive | SENP6 confirm inactive | SENP7 confirm 87 | Casp3 select 79 | SENP luc ctr inactive
CCN(CC(=O)Nc1ccc2c(c1)OCCO2)C(=O)CN1C(=O)NC(C)(c2ccc(C)cc2)C1=O (centres undefined)	none
COc1cccc(NC(=O)C(NCC(C)(C)CN(C)C)c2ccccc2)c1 (centres undefined)	none
Cc1cc(C(=O)Nc2ccc(Cl)cc2)n(-c2ccccc2)n1	none
O=C(/C=C/Nc1ccc(F)cc1)c1ccco1	SENP7 inh 69, SENP8 block-2 74, SENP6 inh 83 | SENP8 confirm 84 | SENP6 confirm 82 | SENP7 confirm 96 | Casp3 select 89 | SENP luc ctr 79
Cc1cc(C(=O)COC(=O)C2=COCCO2)c(C)n1-c1ccccc1	SENP7 inh 85, SENP8 block-2 83, SENP6 inh 85 | SENP8 confirm 83 | SENP6 confirm 83 | SENP7 confirm 96 | Casp3 select 88 | SENP luc ctr 78
CC(/C=C/c1ccc(O)cc1)=N/O	SENP7 inh 85, SENP8 block-2 81, SENP6 inh 91 | SENP8 confirm 86 | SENP6 confirm 84 | SENP7 confirm 96 | Casp3 select 93 | SENP luc ctr 86
Cc1ccc(SCc2nc3ccccc3[nH]2)cc1	SENP6 inh 57 | SENP8 confirm 51 | SENP6 confirm inactive | SENP7 confirm 76 | Casp3 select 64 | SENP luc ctr 56
O=C(CCNS(=O)(=O)c1cccc(C(F)(F)F)c1)NCc1ccco1	none
COc1ccc2cc(-c3ccccc3)ncc2c1	SENP7 inh 98, SENP8 block-2 92, SENP6 inh 95 | SENP8 confirm 79 | SENP6 confirm 95 | SENP7 confirm 96 | Casp3 select 86 | SENP luc ctr inactive
